CHOP UPR activ: activators of apoptotic arm of unfolded protein response (CHOP); CHO-CHOP luciferase reporter, UPR activation, luminescence; percent of tunicamycin response over DMSO baseline; activation, % at 10 µM; actives 0.34% (n = 330,000); AID 449763;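 active = at 10 µM dose, activation of 40% or more, normalized to positive control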
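measured by = luciferase luminescence | assay system = CHO-CHOP cells, stable luciferase reporter of PERK-eIF2a-CHOP signalling | amount = 500 reporter cells seeded per well | timing = 6 h compound exposure at 37 °C after overnight seeding | controls = positive tunicamycin 10 µg/mL, negative DMSO alone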
CHOP inh: inhibitors of CHOP induction in ER stress response. CHO-K1 CHOP-promoter luciferase, tunicamycin-induced, 15-18 h. inhibition, % at 10 µM. actives 3.8% (n = 220,000). AID 2732;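 active = compounds that reduced the stress-induced luciferase reporter signal by more than about 70% of percent inhibition, limit read from the data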
XBP1 UPR activ: adaptive UPR (XBP1) activation; activation, % at 20 µM; CHO-XBP1 luciferase reporter, IRE1-XBP1 UPR activation, luminescence; percent of tunicamycin response, DMSO as zero; actives 0.33% (n = 330,000);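 active = versus positive control, 20 µM dose yields 30% or more activation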
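Assay system: IRE1-XBP1 luciferase reporter CHO line. Input: 1000 cells/well. Buffer or medium: F12 with 10% serum. Doses: 20 µM, 1% DMSO. Times: overnight seeding at 37 °C, 6 h compound treatment at 37 °C. Technique: Steady-Glo luciferase glow luminescence, 10 min after reagent addition.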
TMEM16A act: activates or potentiates the mouse TMEM16A chloride channel. Q8BHY3. AID 623877. B-score at 10 µM. HEK293 TMEM16A/YFP-H148Q/I152L, iodide quench fluorescence; active compounds read low. actives 0.3% (n = 340,000);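 active = fluorescence-ratio B-score plate-corrected deviation score at least 3 library SD below zero, with starting fluorescence score within 5 deviations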;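 note: channel opened by trigger with iodide after compound preincubation; score built on the fluorescence ratio of max minus min over baseline; more negative score means more quench and so TMEM16A activation or potentiation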
TMEM16A inh: inhibitors of mouse TMEM16A calcium-activated chloride channel; HEK293 TMEM16A/YFP iodide influx fluorescence, ionomycin; normalized B-score (activity score, 25-100; higher = stronger inhibition) at 10 µM; actives 1.2% (n = 310,000); AID 588511;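 active = ratio plate-corrected score three or more library SD toward inhibition, starting fluorescence score within five deviations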;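 note: score derived from kinetic fluorescence span divided by baseline fluorescence per well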
Lipid droplet: hepatic lipid droplet formation modulation. AML12 mouse hepatocytes, oleate lipid droplets, BODIPY imaging. inhibition, % at 6.5 µM. actives 0.4% (n = 240,000);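 active = lipid droplet intensity inhibited by at least 50%, with more than 500 cells counted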
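System: AML12 hepatocytes (mouse). Probe or stimulus: oleic acid at 100 µM to induce lipid droplet formation. Times: overnight treatment with compound plus oleate. Detection: Image-based BODIPY and DAPI two-channel analysis. Evaluation: percent inhibition of filter-corrected integrated lipid droplet intensity per well.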
TMEM16A reconf: re-confirmation of mouse TMEM16A chloride channel inhibitors; shares compounds with TMEM16A inh; HEK293 TMEM16A/YFP-H148Q, iodide quench fluorescence; ionomycin added to raise cell calcium; inhibition, % at 10 µM; actives 39% (n = 2,300); AID 652189;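 active = mean duplicate percent inhibition, scaled so buffer wells are 0 and the reference blocker 100, over three buffer SD above buffer mean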
TMEM16A Ca cntr: counter-screen for TMEM16A inhibitors: effect on calcium mobilization | shares compounds with TMEM16A inh | TMEM16A/YFP HEK293, Fluo4 calcium mobilization | calcium response (% of ionomycin), % at 10 µM | actives 2% (n = 2,300) | AID 652231;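 active = duplicate-averaged calcium signal over 20% of the ionomycin maximum, relative to buffer baseline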;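 note: each well's signal is peak minus trough fluorescence divided by its pre-addition baseline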
Parental YFP cnt: parental YFP-HEK293 iodide quench counter-screen activity | AID 652233 | YFP ratio F(max-min)/F0 at 10 µM | 2,300 tested, under 10 active | shares compounds with TMEM16A inh | ionomycin;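 active = yellow fluorescent protein signal ratio exceeding the buffer control mean by over 5 SD of those controls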;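 note: ratio is mean of duplicate wells from kinetic YFP trace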
ClC-1 rat inh: selectivity of TMEM16A inhibitors: inhibition of rat ClC-1 chloride channel; AID 652236; CHO ClC-1-YFP, iodide influx fluorescence quench; iodide control reads 0, buffer control 100; 2,300 tested, under 10 active; shares compounds with TMEM16A inh; ratio percent, % at 10 µM;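 active = duplicate-mean ratio percent above the mean of iodide-only control wells, which defines zero, plus 5 of their SD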;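 note: higher percent means stronger block of ClC-1 iodide influx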
Hits are given with their value; 0 = inactive; - = not tested or not shown. This is a sample that favours compounds with a hit; in the whole collection about 4.2% have one here.

SMILES	CHOP UPR activ	CHOP inh	XBP1 UPR activ	TMEM16A act	TMEM16A inh	Lipid droplet	TMEM16A reconf	TMEM16A Ca cntr	Parental YFP cnt	ClC-1 rat inh
CC(C)COc1ccc(C2NC(=O)NC2=O)cc1 (stereo not given)	0	0	0	0	100	0	0	0	0	0
COc1ccc(OCC(=O)N2CCCC(CO)(CCOc3ccccc3)C2)cc1 (stereo not given)	0	-	0	0	0	0	-	-	-	-
Cc1nnsc1C(=O)NC1CCCc2c1cnn2-c1ccccc1F (stereo not given)	0	-	0	0	100	0	0	0	0	0
O=C(CN1CCN(Cc2ccc(Cl)cc2)C1=O)NCc1cccs1	0	0	0	0	0	0	0	0	0	0
CCN(CC)S(=O)(=O)c1ccc(NC(=O)c2ccc(CN3CCOCC3)cc2)cc1	0	0	0	0	100	0	29.5%	0	0	0
C=CCn1c(SCc2cc(C(C)=O)ccc2OCC)nc2ccccc2c1=O	0	0	0	0	0	0	-	-	-	-
CC(=O)c1ccc(NC(=O)c2ccc(CSc3ccccc3)o2)cc1	0	0	0	0	100	0	22%	0	0	0
S=C(NCC1CCCCC1)Nc1ccc(Oc2ccccc2)cc1	0	73	0	0	100	0	20%	0	0	0
CCOc1cc2[nH]c(=S)n(Cc3ccc(C(=O)NCC(OC)OC)cc3)c(=O)c2cc1OCC	0	0	0	0	100	-	0	0	0	0
COC(=O)c1ccccc1NC(=O)c1cc(-c2ccco2)on1	0	-	0	0	0	0	-	-	-	-
Cc1ccc(NC(=S)NNC(=O)c2cccc([N+](=O)[O-])c2)cc1Cl	0	0	0	0	25	0	23.5%	0	0	0
CCn1c(SCC(=O)Nc2nc(-c3ccccc3)cs2)nnc1-c1ccccc1O	0	0	0	0	100	0	36%	0	0	0
Cc1cc(/C=N/n2cnnc2)c(C)n1-c1ccc(Cl)cc1	0	0	0	0	0	0	-	-	-	-
COc1ccc2[nH]c3c(c2c1)CCN1C(=O)C(CC(=O)NCCC2=CCCCC2)C[C@H](C(=O)N2CCOCC2)[C@@]31C (stereo not given in full)	0	-	0	-	-	-	-	-	-	-
CN(CC(=O)Nc1ccc(Cl)cc1)C(=O)c1cccc(S(=O)(=O)N2CCN(Cc3ccccc3)CC2)c1	0	-	0	0	25	-	0	0	0	0
Cc1nnsc1C(=O)NC1CCCc2c1cnn2-c1ccc(C(C)(C)C)cc1 (stereo not given)	0	-	0	0	25	0	20%	0	0	0
CCN(c1cccc(C)c1)S(=O)(=O)c1ccc(-c2ccc(=O)[nH]n2)o1	0	-	0	0	0	0	-	-	-	-
CC(NC(=S)Nc1ccc(S(=O)(=O)N2CCOCC2)cc1)C1CC2CCC1C2 (stereo not given)	0	0	0	0	25	0	0	0	0	0
O=C1c2ccccc2C(=O)N1Cc1nn2c(-c3ccc(Cl)cc3)nnc2s1	0	-	0	0	25	-	0	0	0	0
CC1CN(C(=S)Nc2cccc(Cl)c2)CC(C)O1 (stereo not given)	0	-	0	0	0	0	-	-	-	-
Cn1c(=O)c2c(nc(-n3ccnc3)n2Cc2ccc([N+](=O)[O-])cc2)n(C)c1=O	0	0	0	0	0	0	-	-	-	-
Cc1ccc(NC(=O)c2cnccn2)c(Br)c1	0	-	0	0	0	0	-	-	-	-
O=C(Nc1ccc(S(=O)(=O)N2CCCC2)cc1)c1ccc(CN2CCOCC2)cc1	0	0	0	0	100	-	46.5%	0	0	0
O=S(=O)(Nc1ccc(-c2nc3ccccc3o2)cc1)c1ccccc1	0	0	0	0	0	-	-	-	-	-
COc1ccc(CNC(=O)CNS(=O)(=O)c2cccs2)cc1	0	-	0	0	0	0	-	-	-	-
SMILES	CHOP UPR activ	CHOP inh	XBP1 UPR activ	TMEM16A act	TMEM16A inh	Lipid droplet	TMEM16A reconf	TMEM16A Ca cntr	Parental YFP cnt	ClC-1 rat inh
Cc1ccc(/C=C/S(=O)(=O)NCCC(=O)NCc2ccccc2F)cc1	0	-	0	0	-	-	-	-	-	-
O=C1CC(c2ccco2)Cc2nc(N3CCN(Cc4ccc5c(c4)OCO5)CC3)ncc21 (stereo not given)	0	0	0	0	25	0	0	0	0	0
OC(CSc1ccccc1Cl)CN1CCN(c2ccccc2F)CC1 (stereo not given)	0	0	0	0	0	0	-	-	-	-
C/C(=C\C(=O)c1ccc(F)cc1)NCc1ccc2c(c1)OCO2	0	0	0	-52	100	-	0	0	0	0
Fc1ccccc1N1CCN(C2CCCN(Cc3cccc(C(F)(F)F)c3)C2)CC1 (stereo not given)	0	-	0	0	0	0	-	-	-	-
COCCNc1nc2c(c(=O)[nH]c(=O)n2C)n1CCCc1ccccc1	0	-	0	0	0	0	-	-	-	-
O=C(N/N=C/c1ccc(F)cc1)c1cc(-c2ccco2)nc2ccccc12	0	0	0	0	0	-	-	-	-	-
Brc1ccc(-n2cnc(-c3ccccc3)c2)cc1	0	-	0	0	0	0	-	-	-	-
Brc1cccc(C=Nc2cccc3ncccc23)c1	0	-	0	0	0	-	-	-	-	-
COC(=O)C(C)(C)ONC(=O)Nc1ccccc1Br	0	0	0	0	25	0	0	0	0	0
CC(NC(=S)Nc1ccc(OC(F)F)c(Cl)c1)C(C)(C)C (stereo not given)	0	0	0	0	0	0	-	-	-	-
O=C(CCn1nnnc1CN1CCOCC1)N1CCC(c2cccc(Cl)c2)C1 (stereo not given)	0	-	0	0	0	0	-	-	-	-
CCS(=O)(=O)Nc1cccc(C2=NN(S(=O)(=O)c3ccccc3)C(c3cccs3)C2)c1 (stereo not given)	0	0	0	0	0	-	0	0	0	0
O=C(CN1C(=O)NC2(CCOc3ccccc32)C1=O)c1ccc(Cl)cc1 (stereo not given)	0	-	0	0	0	-	-	-	-	-
C=CCSC1=C(C#N)C(c2ccc(OCC)cc2)CC(=O)N1 (stereo not given)	0	0	0	0	100	-	0	0	0	0
